The text below walks through data of ChEMBL document CHEMBL4513216, “Probing the Open Global Health Chemical Diversity Library for Multistage-Active Starting Points for Next-Generation Antimalarials” (ACS Infect Dis, 2020).

A short description of the data set: Toxicity liver stage against HepG2, at 10uM. The note with it: human, HepG2-A16-CD81EGFP cells; read-out: INHIBITION
The format is cell-based. On the set-up: test concentration 10 uM, cell line HepG2-A16-CD81EGFP. The essentials:
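Uninfected HepG2-A16-CD81EGFP cells, 3 × 10^3 per well, 1536-well, plated on prespotted compound at 10 μM final, parasite-free screening media added to match infected plates; puromycin 10 μM positive, DMSO 0.5% negative; run in parallel with 48 h PbLuc assay at 37 °C, 5% CO2; viability by CellTiter-Glo luminescence, normalized to controls.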

As for `Cc1cccc(CN2C[C@H]3CCC[C@@]3(COCc3csc(C)n3)C2)n1`, the cytotoxicity at 10 µM came to 14.3%. `Cn1cccc1C(=O)N1CCO[C@@H]2CN(Cc3nccs3)C[C@@H]2C1`: the cytotoxicity at 10 µM was -103%. For the compound `Cc1nn(C)cc1CN1CCc2nc(-c3cccnc3)nc(O)c2C1`, the cytotoxicity at 10 µM was found to be 22.5%. In the case of `CC(c1cc(F)ccc1F)N(C)CCS(=O)(=O)CCC(N)=O` (centres undefined), the cytotoxicity at 10 µM is -47%.

Turning to `CCc1sc(C(=O)N2CCC(Nc3ccc(C)nn3)CC2)cc1C`, the cytotoxicity at 10 µM was found to be 1.86%. As to `COCCN(CC(F)F)c1cc(C(F)(F)F)nc2ncnn12`, the cytotoxicity at 10 µM stood at 4.11%.

For `CCn1ncnc1CN1CCc2[nH]cnc2C1Cc1ccccc1` (centres undefined), the cytotoxicity at 10 µM was -4.94%. As to `NC(=O)CN1CCC(NC(=O)COc2ccc(Cl)c(Cl)c2)CC1`, the cytotoxicity at 10 µM is -8.7%.

On to `CC(C)c1nc(C2CCCN2CCOCC2CC2)no1` (centres undefined), for which the cytotoxicity at 10 µM was determined as 1.8%. Take `CCC(C)(NCc1cccc(NC(C)=O)c1)c1nc(C)cs1` (centres undefined): the cytotoxicity at 10 µM was -2.27%. With `CC(CCc1ccco1)NC(=O)Nc1cc(C(F)(F)F)c[nH]c1=O` (centres undefined), the cytotoxicity at 10 µM was -6.9%. For `Cc1ccnc(NC(=O)C2CCN(CCCn3ccnc3C)CC2)c1`, the cytotoxicity at 10 µM is -58.2%. For the compound `CCc1nc2n(n1)CC(NCc1cc3ccccc3o1)CC2` (centres undefined), the cytotoxicity at 10 µM turned out to be 3.77%. The value for `CC(C)(C)NC(=O)CN1CCN(C(=O)Nc2ccc(F)cc2F)CC1` was -23.2%; that for `O=C(Nc1cccs1)NC(CCCO)c1ccccc1` (centres undefined) was 9.18%; that for `COCCN1C(=O)[C@@H]2CC[C@H]1CN(C(=O)Cc1c(F)cccc1Cl)C2` was -1.02%. In the case of `CNC(=O)C(C)CN(C)C(=O)Nc1cc(-n2cccc2)ccc1F` (centres undefined), the cytotoxicity at 10 µM was -5.28%. Consider `CC(=O)N1CCC2(CCCN(S(=O)(=O)c3ccc(F)cc3)C2)C1` (centres undefined), for which the cytotoxicity at 10 µM worked out at 2.26%.

As to `Cc1cn(CC(=O)NCC(=O)NC2CC2)c2ccccc12`, the cytotoxicity at 10 µM is -0.966%.

Turning to `O=C(O)c1cccc(N2C[C@H](NC(=O)C3CCOCC3)[C@@H](C3CC3)C2)n1`, the cytotoxicity at 10 µM was -4.31%. In the case of `COc1ccc(C(=O)N2C[C@@H](C(=O)O)[C@H](c3cccc(F)c3)C2)c(O)c1`, the cytotoxicity at 10 µM stood at 6.03%. Consider `CC(=O)N1CC(C(=O)NC(C)c2cnn(C)c2C)C1` (centres undefined), for which the cytotoxicity at 10 µM was determined as 4.65%. Then `c1nc(COCC2CC2)c2n1CCCN(CC1CC1)C2`, with -4.77%; and `O=C(CCn1cccn1)N1C[C@H]2CC[C@@H](C1)N(Cc1ccccn1)C2=O`, with -13.6%. `CS(=O)(=O)N1Cc2nc(C(=O)NCc3ccccc3)oc2C1`: the cytotoxicity at 10 µM is -3.46%.

Consider `CCSc1ncc(-c2nccn2CCN(C)C)cn1`, for which the cytotoxicity at 10 µM was 2.41%. With `CCCOC1CCCN(Cc2nc(-c3ccc(F)cc3F)oc2C)C1` (centres undefined), the cytotoxicity at 10 µM is -51.1%. Regarding `Cn1cc(C(=O)NC(Cn2cccn2)C(C)(C)C)cn1` (centres undefined), the cytotoxicity at 10 µM is -6.36%.

Turning to `Cc1cc(C(=O)N2CCCC(c3nccn3C)C2)cc(S(N)(=O)=O)c1C` (centres undefined), the cytotoxicity at 10 µM came to 5.5%. On to `Cc1nnc2ccc(C(=O)N3CCSC(C)(C)C3)cn12`, for which the cytotoxicity at 10 µM was -3.54%. Turning to `CCN(Cc1ccc(C#N)cc1F)C(=O)CN(C)CC(N)=O`, the cytotoxicity at 10 µM amounted to 7.52%. The value for `CSCC(=O)N1CCOC(c2nc(C)n[nH]2)C1` (centres undefined) was 0.986%.

For the compound `N#Cc1cccc(N2CCCC(CO)(CCOc3ccccc3)C2)n1` (centres undefined), the cytotoxicity at 10 µM was -47.2%. Then `COCCC(=O)N1CCC2(COCc3cnc(N4CCOCC4)nc32)C1` (centres undefined), with 2.21%; and `O=C(Cc1c[nH]c2ccccc12)N1CCC(Nc2cccnc2)CC1`, with -26.6%; and `COCc1ncn2c1CN(C(=O)c1ccco1)CC2`, with 9.32%. For the compound `CN(C)[C@@H]1CN(C(=O)c2cc3ccc(F)cc3[nH]2)C[C@H]1O`, the cytotoxicity at 10 µM worked out at 1.05%. Then `O=C(NC1CCCC1)c1nc2c(o1)CN(CCO)C2`, with 13.2%; and `Cc1cccc(N(C)S(=O)(=O)c2cc(C(=O)O)cs2)c1`, with -6.12%.
